Legend:
[1] = test system: MT-2 human T-cells; experiment: Cytotoxicity: inhibition of MT-2 cell growth, MTT; format: cell-based; details: MT-2 cells
How it was run: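 Run alongside the HIV-1 IIIB protection assay in MT-2 human T-cells, with the MTT colorimetric method as read-out. CC50 is the concentration that inhibits MT-2 cell growth by 50%, obtained at the same time as the EC50 for protection of infected cells.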

[2] = test system: IIIB strain of HIV-1; format: cell-based; details: HIV-1 IIIB, MT-2 cells

Structure (SMILES) | cytotoxicity [1] [µM] | anti-viral activity below CC50 level [2]
COc1nc(Nc2ccc(C#N)c(OCC=C(C)C)c2)nc(OCCCOc2nc(Nc3ccc(C#N)c(OCC=C(C)C)c3)nc(OC)n2)n1 [Compound 6b] | 20 to 40 | –
COc1nc(NCCNc2nc(Nc3ccc(C#N)c(OCC=C(C)C)c3)nc(OC)n2)nc(Nc2ccc(C#N)c(OCC=C(C)C)c2)n1 [Compound 6e] | – | did not show anti-viral activity below their CC50 levels
COc1nc(NCCCNc2nc(Nc3ccc(C#N)c(OCC=C(C)C)c3)nc(OC)n2)nc(Nc2ccc(C#N)c(OCC=C(C)C)c2)n1 [Compound 6f] | – | did not show anti-viral activity below their CC50 levels
COc1nc(Nc2ccc(C#N)c(OCC=C(C)C)c2)nc(OCCOc2nc(Nc3ccc(C#N)c(OCC=C(C)C)c3)nc(OC)n2)n1 [Compound 6a] | 20 to 40 | –

Source: PMC3278212 (Bioorganic & medicinal chemistry letters, 2012)
